High-throughput results from PubChem.
GASC1 inh: inhibitors of human demethylase GASC-1 KDM4C. Q9H3R0. GST-KDM4C 2-372, H3K9me3 peptide, LANCE TR-FRET. inhibition, % at 12.5 µM. 96,000 compounds, 0.15% hits;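 active means mean replicate inhibition above about 25%, with at least 55% of replicates also reaching it, limit read from the data, passing the limit was not always enough; inconclusive means only one of those two conditions met; inactive means neither condition met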
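Test system – GST-tagged GASC-1 (JMJD2C) catalytic fragment, aa 2-372 · Medium – HEPES buffer, pH 7.5, plus ascorbate · Reagent – H3K9me3 peptide with Fe(II)/2OG · Compound – one test concentration per compound · Timing – 30 min reaction, 60 min detection, RT · Technique – TR-FRET with Eu antibody and ULight streptavidin, EDTA stop · Read-out basis – inhibition from TR-FRET ratio decrease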
IDH1 mut inh: IDH1 R132H (human) inhibition. inhibition, % at 10 µM. IDH1 R132H reductase, diaphorase/resazurin fluorescence, 60 min. AID 624101. 70,000 compounds, 0.18% hits. O75874; in the data active means inhibition above about 34%; inconclusive means no clear call, values can overlap the other calls; inactive means below about 11%;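 further: 0% = DMSO and 100% = no enzyme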
Target sequence (O75874 whole entry R132H): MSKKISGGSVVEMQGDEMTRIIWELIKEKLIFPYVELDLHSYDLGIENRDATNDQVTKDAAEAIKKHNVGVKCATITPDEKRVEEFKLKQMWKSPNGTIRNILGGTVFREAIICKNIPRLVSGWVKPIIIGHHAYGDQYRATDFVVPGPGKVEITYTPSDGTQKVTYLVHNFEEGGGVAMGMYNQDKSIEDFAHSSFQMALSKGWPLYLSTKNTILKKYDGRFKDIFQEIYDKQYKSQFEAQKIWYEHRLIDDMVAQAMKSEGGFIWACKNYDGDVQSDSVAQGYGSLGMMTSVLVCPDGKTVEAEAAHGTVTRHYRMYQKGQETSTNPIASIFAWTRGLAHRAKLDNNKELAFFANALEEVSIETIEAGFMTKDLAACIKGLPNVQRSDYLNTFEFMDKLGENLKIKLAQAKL
T cruzi growth-1: blocks T. cruzi growth in NIH3T3 culture; 77,000 compounds, 5.9% hits; inhibition, % at 8.34 µM; T. cruzi beta-gal in NIH3T3, GalScreen luminescence, 90 h; AID 624255;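 active means mean inhibition above about 93%, with at least 55% of replicates each passing it, limit read from the data, passing the limit was not always enough; inconclusive means only one of those two conditions holds; inactive means neither condition holds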
T cruzi growth-2: inhibitors of T. cruzi proliferation; shares compounds with T cruzi growth-1; T. cruzi beta-gal in NIH3T3, GalScreen luminescence, 90 h; 5,600 compounds, 72% hits; inhibition, % at 8.35 µM;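 active means mean replicate inhibition above about 95% and at least 55% of replicates individually reaching it, limit read from the data; inconclusive means only one of the two criteria is met; inactive means neither criterion is met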
T cruzi growth-3: inhibitors of T. cruzi proliferation; AID 651740; shares compounds with T cruzi growth-1; inhibition, % at 2.09 µM; 5,600 compounds, 21% hits; T. cruzi beta-gal in NIH3T3, GalScreen luminescence, 90 h;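 active means mean inhibition above about 95%, with at least 55% of replicates also reaching it, limit read from the data; inconclusive means meets just one of the two conditions; inactive means meets neither condition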;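 further: plate controls were neutral control median for no effect and positive control median for full effect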
3T3 cytotox: NIH/3T3 (mouse) viability loss | shares compounds with T cruzi growth-1 | NIH/3T3 viability, CellTiter-Glo ATP luminescence, 90 h | cytotoxicity (signal decrease), % at 8.35 µM | 5,600 compounds, 14% hits;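 active means mean signal decrease across replicates above about 35% based on untreated-well scatter, with enough replicates individually passing, limit read from the data; inconclusive means no rule stated though some were filed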;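 further: 0% = median of neutral control wells and 100% = median of positive control wells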
NIH3T3 tox 2: kills mouse NIH/3T3 fibroblasts. shares compounds with T cruzi growth-1. NIH/3T3 viability, CellTiter-Glo ATP luminescence, 90 h. inhibition, % at 24.9 µM. 5,600 compounds, 56% hits. AID 651744;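 active means mean loss of cell viability signal at or above a set limit, and enough replicates individually reaching it; inconclusive means meets only the mean limit or only the replicate share; inactive means meets neither condition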;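 further: 0% = median of neutral control wells and 100% = median of positive control wells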
Numbers without * were called inactive; ? = inconclusive; nt = no result given; ! = not confirmed by another sample. Only a selection was taken, and hits are over-represented in it overall.

SMILES	GASC1 inh	IDH1 mut inh	T cruzi growth-1	T cruzi growth-2	T cruzi growth-3	3T3 cytotox	NIH3T3 tox 2
CNC(=O)CN(c1ccccc1)S(=O)(=O)c1ccc(F)cc1	nt	0	nt	nt	nt	nt	nt
Cc1ccc([N+](=O)[O-])c(OCCCCn2cncn2)c1	nt	1	nt	nt	nt	nt	nt
C[C@H](CO)N1C[C@H](C)[C@@H](CN(C)Cc2ccccc2)Oc2cc(-c3ccccc3)ccc2S1(=O)=O	0	0	67	nt	nt	nt	nt
COc1ccc([N+](=O)[O-])cc1NC(=O)CN(c1ccc(Cl)cc1C)S(C)(=O)=O	nt	0	nt	nt	nt	nt	nt
C[C@H](CO)N1C[C@H](C)[C@@H](CN(C)C(=O)Cc2ccccn2)Oc2ncc(C#CC3CC3)cc2C1=O	1	nt	104*	61	17	10	36*
Cc1ccc(N(C(C)C(=O)Nc2c(C)cc(C)cc2C)S(C)(=O)=O)cc1 (stereo unspecified)	nt	6	nt	nt	nt	nt	nt
O=C(CSc1nnnn1-c1ccc(Cl)cc1)Nc1cccc2ccccc12	nt	0	nt	nt	nt	nt	nt
C[C@H]1CN([C@@H](C)CO)C(=O)c2c(c3ccccc3n2C)-c2ccccc2CO[C@@H]1CN(C)S(=O)(=O)c1ccc(C#N)cc1	0	nt	56	nt	nt	nt	nt
C[C@@H]1CN([C@H](C)CO)C(=O)c2cc(C#CCc3ccccc3)cnc2O[C@H]1CN(C)CC1CCCC1	nt	0	92	nt	nt	nt	nt
COc1ccc(S(=O)(=O)N(C)C[C@@H]2OCCCC[C@H](C)Oc3ccc(NC(=O)Nc4ccc5c(c4)OCO5)cc3C(=O)N([C@H](C)CO)C[C@@H]2C)cc1	1	nt	103*	107*	90	10	10
C=CCNC(=O)[C@@H]1[C@H]2C(=O)O[C@H](c3ccccc3)[C@H](c3ccccc3)N2[C@H](c2ccccc2OCCO)[C@@]12C(=O)Nc1ccc(C#CCC(C(=O)OC)C(=O)OC)cc12	nt	0	nt	nt	nt	nt	nt
C[C@@H]1CN([C@@H](C)CO)S(=O)(=O)c2ccc(C3=CCCCC3)cc2O[C@@H]1CN(C)Cc1ccncc1	-1	nt	102*	99*	92	?	78*
CCCNC(=O)N1CC[C@@H]2[C@H]1c1cc(-c3ccccc3)ccc1N(C)[C@H]2CO	4	nt	?	108*	104*	8	12
COc1ccccc1S(=O)(=O)N(C)C[C@@H]1Oc2cc(/C=C/c3ccccc3)ccc2S(=O)(=O)N([C@H](C)CO)C[C@@H]1C	11	1	128*	100*	103*	-4	29*
COc1ccccc1-c1cnc2c(c1)C(=O)N([C@H](C)CO)C[C@@H](C)[C@@H](CN(C)C(C)=O)O2	0	-1	99*	?	42	16	24
Cc1cc(C)c(C)c(OCC(O)Cn2cnc3ccccc32)c1 (stereo unspecified)	nt	0	nt	nt	nt	nt	nt
COc1ccc(NC(=O)C2CC=CCC2C(=O)Nc2ccccc2Cl)cc1 (stereo unspecified)	nt	0	nt	nt	nt	nt	nt
COC(=O)c1ccccc1Oc1nc(NC(C)C)nc(NC(C)C)n1	nt	1	nt	nt	nt	nt	nt
COc1cc(-c2nnn(CC(=O)Nc3ccccc3C)n2)cc(OC)c1OC	nt	0	nt	nt	nt	nt	nt
Cc1ccc(S(=O)(=O)N2CC[C@H]3[C@@H](CO)N(C)c4ccc(-c5ccccc5F)cc4[C@H]32)cc1	0	nt	92	nt	nt	nt	nt
CC(C)C#Cc1ccc2c(c1)O[C@H](CN(C)Cc1cccnc1)[C@@H](C)CN([C@@H](C)CO)S2(=O)=O	1	nt	93*	108*	102*	42*	106*
COc1ccc(NC(=O)Nc2ccc3c(c2)C(=O)N([C@H](C)CO)C[C@@H](C)[C@H](CN(C)S(=O)(=O)c2ccc(OC)cc2)OCCCC[C@@H](C)O3)cc1	1	1	105*	109*	49	-27	-17
COCC(=O)N1CC[C@@H]2[C@H](CO)Nc3ccc(-c4ccc(C#N)cc4)cc3[C@@H]21	1	nt	95	nt	nt	nt	nt
